Paper PMC3064745 (Immunity, 2011)
Like-named read-outs stand apart in the source and are kept apart here.

Columns and labels:
NKT cells [1] = assay: IFN-γ production by NKT cells, intracellular cytokine staining; assay type: cell-based, mouse; conditions: 100 ng/ml, 8h stimulation, ICS
How it was run: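 NKT-enriched thymocytes were cultured for 8h with Jα18−/− splenocytes pulsed with 100 ng/ml glycolipid, with GolgiStop for the last 4h. Cells were surface stained, fixed, permeabilised and stained with anti-IFN-γ. Readout was percent IFN-γ⁺ among α-GalCer-CD1d tetramer⁺ cells. Data representative of 4 experiments.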

Vβ7+ NKT cells = assay: Vβ usage of NKT cells after 3 days of in vitro proliferation; assay type: cell-based, mouse; conditions: Vβ usage by cell division peak
How it was run: (§1)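 Jα18−/− mouse splenocytes were pulsed overnight with glycolipid plus IL-2 (100 U/ml), then spun through FCS and resuspended to remove excess lipid. Thymocytes were NKT-enriched by complement depletion of anti-HSA/anti-CD8-labelled cells, cleared of dead cells by gradient, and labelled with CFSE […] for 10 min at 37C. Cells were co-cultured at 2:1 splenocytes:thymocytes for 72h.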

NKT cells [2] = assay type: cell-based, mouse; conditions: 3 d culture
How it was run: as §1

NKT cells [3] = assay: Cytokines in culture supernatant, cytometric bead array; assay type: cell-based, mouse; conditions: 100 ng/ml, 8h stimulation
mouse Vβ8.2 NKT TCR = mouse Vβ8.2 NKT TCR (Mus musculus, UniProt P11609+Z9CWY5XBV8); assay: Surface plasmon resonance of NKT TCR binding to CD1d-AGL complexes
How it was run: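 SPR used soluble mouse NKT TCR (Vα14-Jα18; Vβ8.2) injected over streptavidin-immobilised mouse CD1d loaded with glycolipid, with a reference cell of unloaded CD1d. KD was derived from equilibrium responses. Kinetic rate constants were also fitted, with t1/2 determined from the interactions.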

NKT cells [4] = conditions: ICS at 2 and 6 hours after in vivo challenge, compared to α-GalCer; ref Sullivan et al 2010; cited from earlier work
[5] = Serum cytokines after in vivo treatment; conditions: 20h after in vivo treatment, compared to C20:2 and OCH

Sequence of mouse Vβ8.2 NKT TCR (P11609 whole entry, looked up, other chains not shown): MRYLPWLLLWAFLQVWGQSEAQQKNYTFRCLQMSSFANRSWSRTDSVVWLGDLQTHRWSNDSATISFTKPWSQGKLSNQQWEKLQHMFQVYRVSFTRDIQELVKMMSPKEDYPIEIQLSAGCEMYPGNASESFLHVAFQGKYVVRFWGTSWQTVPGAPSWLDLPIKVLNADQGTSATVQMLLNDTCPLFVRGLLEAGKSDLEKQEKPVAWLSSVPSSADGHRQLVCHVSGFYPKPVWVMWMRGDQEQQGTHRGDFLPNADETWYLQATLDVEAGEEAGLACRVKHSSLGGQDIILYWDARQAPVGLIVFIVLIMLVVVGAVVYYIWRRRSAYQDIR

Row | Compound | IFN-γ producing NKT cells (NKT cells [1]) | bias toward Vβ7 proliferation (Vβ7+ NKT cells) | NKT cell proliferation (NKT cells [2]; 1 ng/ml glycolipid) | NKT cell proliferation (NKT cells [2]; 100 ng/ml glycolipid) | Th2 bias of cytokine production (NKT cells [3]) | further results
1 | CCCCCCCCCCCCCCCCCCCCCCCCCC(=O)N[C@@H](CO[C@H]1O[C@H](CO)C[C@H](O)[C@H]1O)[C@H](O)CCCCCCCCCCCCCCC [4′,4″-deoxy-α-GalCer] | less potent inducers of IFN-γ production | showed a Vβ7 bias |  |  |  | 
2 | CCCCC/C=C\C/C=C\CCCCCCCCCC(=O)N[C@@H](CO[C@H]1O[C@H](CO)[C@H](O)[C@H](O)[C@H]1O)[C@H](O)[C@H](O)CCCCCCCCCCCCCC [C20:2] | highest percentages of IFN-γ producing NKT cells |  | barely induced NKT cell proliferation | able to induce proliferation | not apparent | 
3 | CCCCCCCCCCCCCCCCCCCCCCCCCC(=O)N[C@@H](CO[C@H]1O[C@H](CO)C[C@H](O)[C@H]1O)[C@H](O)[C@H](O)CCCCCCCCCCCCCC [4′-deoxy-α-GalCer] | less potent inducers of IFN-γ production | showed a Vβ7 bias |  |  |  | 
4 | CCCCCCCCCCCCCCCCCCCCCCCC(=O)N[C@@H](COC1OC(CO)C(O)C(O)C1O)[C@H](O)[C@H](O)CCCCC (stereo partly shown) [OCH, reference compound] | highest percentages of IFN-γ producing NKT cells | loss of Vβ7^+ NKT cells with each progressive division cycle | consistently weaker in comparison to the non-truncated AGLs |  | not apparent | t1/2 life of the interaction, comparison in words (mouse Vβ8.2 NKT TCR): markedly longer half life when compared to that of the 3′,4″-deoxy AGL; affinity relative to the NKT TCR-CD1d-α-GalCer interaction (mouse Vβ8.2 NKT TCR; compared with the α-GalCer positive control): approximately 20%; effect on kinetic rate constants (ka, kd) (mouse Vβ8.2 NKT TCR; compared with α-GalCer, in words): impacted negatively on the association constant; Th2 bias of NKT cell cytokine production (NKT cells [4]): fails to reveal a Th2 bias
5 | CCCCC/C=C\C/C=C\CCCCCCCCCC(=O)N[C@@H](CO[C@H]1O[C@H](CO)[C@@H](O)[C@H](O)[C@H]1O)[C@H](O)[C@H](O)CCCCCCCCCCCCCC [α-GlcCer (C20:2)] | least IFN-γ production of all | showed a Vβ7 bias | barely induced NKT cell proliferation | able to induce proliferation |  | bias toward Vβ7 proliferation (Vβ7+ NKT cells; listed as α-GlcCer): progressively enriched with each division cycle
6 | CCCCCCCCCCCCCCCCCCCCCCCCCC(=O)N[C@@H](CO[C@H]1O[C@H](CO)[C@H](O)[C@H](O)[C@H]1O)[C@H](O)[C@H](O)CCCCCCCCCCCCCC [α-GalCer, α-galactosylceramide] | highest percentages of IFN-γ producing NKT cells |  |  |  |  | Kd (mouse Vβ8.2 NKT TCR): ~59 nM; t1/2 life of the interaction (mouse Vβ8.2 NKT TCR; NKT TCR-CD1d-glycolipid interaction): approximately 20 s; serum IFN-γ response [5]: more sustained IFN-γ response at 20h
